Assay [1] concerns the target Tyrosine-protein kinase HCK (Homo sapiens) (UniProt P08631). The experiment in a line: Inhibition of human recombinant HCK at 40 nM in presence of ATP by radiometric assay relative to control.
In assay [2] the target is Serine/threonine-protein kinase 26 (Homo sapiens) (UniProt Q9P289). The experiment in a line: Inhibition of human recombinant MST4 at 40 nM related to control ULK1.
Assay [3] deals with Glycogen synthase kinase-3 alpha (Homo sapiens) (UniProt P49840). The experiment in a line: Inhibition of human recombinant GSK3A at 40 nM related to control ULK1.
Sequence of Glycogen synthase kinase-3 alpha (Homo sapiens) (P49840 2-483 limits assumed): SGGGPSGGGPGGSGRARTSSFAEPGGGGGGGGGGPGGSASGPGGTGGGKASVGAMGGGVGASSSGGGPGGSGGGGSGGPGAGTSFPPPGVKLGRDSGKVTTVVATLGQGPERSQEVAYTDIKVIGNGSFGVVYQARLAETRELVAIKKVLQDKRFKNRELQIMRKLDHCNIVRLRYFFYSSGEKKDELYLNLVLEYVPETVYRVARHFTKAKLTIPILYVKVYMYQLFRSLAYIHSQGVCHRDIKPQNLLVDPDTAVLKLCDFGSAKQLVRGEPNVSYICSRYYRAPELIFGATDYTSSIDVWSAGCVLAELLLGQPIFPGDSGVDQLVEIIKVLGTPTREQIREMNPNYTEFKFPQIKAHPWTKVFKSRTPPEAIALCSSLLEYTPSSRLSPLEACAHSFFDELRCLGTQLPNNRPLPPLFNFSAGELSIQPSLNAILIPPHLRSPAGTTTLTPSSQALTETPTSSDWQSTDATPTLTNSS
Assay [4] concerns the target Protein kinase C alpha type (Homo sapiens) (UniProt P17252). The experiment in a line: Inhibition of human recombinant PKCa at 40 nM related to control ULK1.
Assay [5] addresses T1, Serine/threonine-protein kinase A-Raf (Homo sapiens) (UniProt P10398).
T1 sequence (whole entry): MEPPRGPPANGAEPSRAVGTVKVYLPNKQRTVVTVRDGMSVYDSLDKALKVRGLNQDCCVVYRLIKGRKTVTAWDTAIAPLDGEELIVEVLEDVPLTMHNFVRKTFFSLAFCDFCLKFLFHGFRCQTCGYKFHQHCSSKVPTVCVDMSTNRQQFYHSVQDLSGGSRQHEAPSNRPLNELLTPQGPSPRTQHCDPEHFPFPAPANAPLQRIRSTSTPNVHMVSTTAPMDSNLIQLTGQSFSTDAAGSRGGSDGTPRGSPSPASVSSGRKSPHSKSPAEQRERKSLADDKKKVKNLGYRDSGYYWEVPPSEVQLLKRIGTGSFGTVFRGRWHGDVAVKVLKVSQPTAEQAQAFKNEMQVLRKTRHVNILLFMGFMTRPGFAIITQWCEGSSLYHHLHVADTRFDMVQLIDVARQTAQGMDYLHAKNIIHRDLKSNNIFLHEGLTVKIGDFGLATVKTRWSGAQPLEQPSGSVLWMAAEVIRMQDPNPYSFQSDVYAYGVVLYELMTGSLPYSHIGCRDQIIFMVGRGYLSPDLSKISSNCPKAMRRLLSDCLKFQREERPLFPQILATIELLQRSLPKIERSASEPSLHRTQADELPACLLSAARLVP
The experiment in a line: Inhibition of human recombinant ARAF at 40 nM in presence of ATP by radiometric assay relative to control. In a few lines: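 Panel of 327 recombinant human kinases, each assayed in vitro by radiometric activity assay in duplicate at a single inhibitor concentration per compound, chosen with reference to its ULK1 inhibition. Activity remaining was expressed as percent of vehicle control, and percent inhibition was calculated as 100 minus percent activity remaining.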

The target of assay [6] is Insulin receptor (Homo sapiens) (UniProt P06213). The experiment in a line: Inhibition of human recombinant INSR at 40 nM related to control ULK1.
For assay [7], the target named is Protein kinase C iota type (Homo sapiens) (UniProt P41743). The experiment in a line: Inhibition of human recombinant PKCi at 40 nM related to control ULK1.
Sequence of Protein kinase C iota type (Homo sapiens) (P41743 whole entry, looked up): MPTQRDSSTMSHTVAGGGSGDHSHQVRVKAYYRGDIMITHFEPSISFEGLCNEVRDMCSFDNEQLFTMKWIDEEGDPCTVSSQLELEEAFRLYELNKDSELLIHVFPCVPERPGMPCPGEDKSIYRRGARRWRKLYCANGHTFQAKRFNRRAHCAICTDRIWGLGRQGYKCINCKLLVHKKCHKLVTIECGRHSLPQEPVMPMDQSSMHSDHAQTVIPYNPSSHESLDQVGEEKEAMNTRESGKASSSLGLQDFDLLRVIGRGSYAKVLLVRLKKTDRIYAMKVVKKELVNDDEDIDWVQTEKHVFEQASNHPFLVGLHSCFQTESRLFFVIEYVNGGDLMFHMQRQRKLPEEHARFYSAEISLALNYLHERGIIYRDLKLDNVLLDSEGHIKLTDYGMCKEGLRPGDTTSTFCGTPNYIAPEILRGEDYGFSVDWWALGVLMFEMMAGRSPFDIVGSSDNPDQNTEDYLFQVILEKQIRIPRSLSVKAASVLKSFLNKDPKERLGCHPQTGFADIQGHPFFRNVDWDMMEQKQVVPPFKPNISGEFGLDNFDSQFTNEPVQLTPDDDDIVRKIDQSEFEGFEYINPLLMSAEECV
In assay [8] the target is Fibroblast growth factor receptor 3 (Homo sapiens) (UniProt P22607). The experiment in a line: Inhibition of human recombinant FGFR3 at 40 nM related to control ULK1.
Assay [9] addresses T2, Mitogen-activated protein kinase 13 (Homo sapiens) (UniProt O15264).
T2 sequence (whole entry): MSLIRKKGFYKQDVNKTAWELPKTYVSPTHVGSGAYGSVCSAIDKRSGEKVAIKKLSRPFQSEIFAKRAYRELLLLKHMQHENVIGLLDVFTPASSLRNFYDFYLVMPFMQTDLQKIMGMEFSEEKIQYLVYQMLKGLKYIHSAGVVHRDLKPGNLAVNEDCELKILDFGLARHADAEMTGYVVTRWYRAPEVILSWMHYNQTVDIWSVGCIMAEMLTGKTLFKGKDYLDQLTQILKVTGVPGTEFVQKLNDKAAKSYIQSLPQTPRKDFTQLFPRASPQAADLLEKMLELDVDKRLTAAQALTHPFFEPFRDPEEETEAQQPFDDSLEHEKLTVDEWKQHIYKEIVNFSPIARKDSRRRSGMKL
Nature of the assay: Inhibition of human recombinant p38delta at 500 nM related to control ULK1.

In assay [10] the target is Cell division cycle 7-related protein kinase (Homo sapiens) (UniProt O00311). Nature of the assay: Inhibition of human recombinant CDC7 at 500 nM related to control ULK1.
Sequence of Cell division cycle 7-related protein kinase (Homo sapiens) (O00311 whole entry, looked up): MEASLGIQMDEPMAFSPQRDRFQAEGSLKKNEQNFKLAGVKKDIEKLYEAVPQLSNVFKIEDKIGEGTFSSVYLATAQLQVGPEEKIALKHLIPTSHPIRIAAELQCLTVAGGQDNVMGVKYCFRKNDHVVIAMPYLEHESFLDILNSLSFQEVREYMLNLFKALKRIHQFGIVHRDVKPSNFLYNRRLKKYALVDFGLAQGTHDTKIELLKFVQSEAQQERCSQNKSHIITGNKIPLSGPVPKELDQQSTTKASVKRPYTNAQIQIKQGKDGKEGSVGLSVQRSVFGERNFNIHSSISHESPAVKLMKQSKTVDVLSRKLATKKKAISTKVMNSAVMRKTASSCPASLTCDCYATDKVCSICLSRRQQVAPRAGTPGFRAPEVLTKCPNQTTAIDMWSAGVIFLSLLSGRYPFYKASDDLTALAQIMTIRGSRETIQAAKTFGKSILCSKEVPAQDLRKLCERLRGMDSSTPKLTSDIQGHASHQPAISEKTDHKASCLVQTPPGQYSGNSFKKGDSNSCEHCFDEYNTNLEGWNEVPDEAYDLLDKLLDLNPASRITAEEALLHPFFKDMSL
The target in assay [11] is STE20-like serine/threonine-protein kinase (Homo sapiens) (UniProt Q9H2G2). The experiment in a line: Inhibition of human recombinant SLK at 500 nM related to control ULK1.
The target of assay [12] is Tyrosine-protein kinase Blk (Homo sapiens) (UniProt P51451). Nature of the assay: Inhibition of human recombinant BLK at 500 nM related to control ULK1.
Sequence of Tyrosine-protein kinase Blk (Homo sapiens) (P51451 2-505 limits assumed): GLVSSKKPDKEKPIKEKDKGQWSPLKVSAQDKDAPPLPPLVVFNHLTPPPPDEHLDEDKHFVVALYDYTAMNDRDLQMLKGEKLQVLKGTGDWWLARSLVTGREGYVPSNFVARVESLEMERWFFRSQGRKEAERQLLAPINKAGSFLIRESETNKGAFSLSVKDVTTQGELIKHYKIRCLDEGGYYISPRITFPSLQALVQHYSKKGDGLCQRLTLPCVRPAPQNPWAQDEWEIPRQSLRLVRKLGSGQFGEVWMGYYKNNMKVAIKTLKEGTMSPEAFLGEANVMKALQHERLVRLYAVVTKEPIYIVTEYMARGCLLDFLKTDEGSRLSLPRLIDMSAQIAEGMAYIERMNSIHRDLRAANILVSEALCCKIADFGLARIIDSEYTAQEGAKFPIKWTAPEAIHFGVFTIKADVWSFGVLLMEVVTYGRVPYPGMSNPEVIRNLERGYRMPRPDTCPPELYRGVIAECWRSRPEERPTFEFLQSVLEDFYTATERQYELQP
Assay [13] concerns the target Calcium/calmodulin-dependent protein kinase kinase 1 (Homo sapiens) (UniProt Q8N5S9). The experiment in a line: Inhibition of human recombinant CaMKK1 at 500 nM related to control ULK1.
In assay [14] the target is T3, Dual specificity mitogen-activated protein kinase kinase 6 (Homo sapiens) (UniProt P52564).
T3 sequence (whole entry): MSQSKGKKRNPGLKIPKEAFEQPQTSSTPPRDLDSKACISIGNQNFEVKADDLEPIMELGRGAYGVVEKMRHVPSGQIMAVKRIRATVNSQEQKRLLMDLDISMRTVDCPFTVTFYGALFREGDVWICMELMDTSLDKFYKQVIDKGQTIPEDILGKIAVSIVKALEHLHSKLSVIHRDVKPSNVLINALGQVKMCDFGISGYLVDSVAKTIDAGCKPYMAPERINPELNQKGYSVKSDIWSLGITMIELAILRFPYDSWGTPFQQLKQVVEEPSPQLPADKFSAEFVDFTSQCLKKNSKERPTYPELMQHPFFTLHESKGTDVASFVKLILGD
The experiment in a line: Inhibition of human recombinant MAP2K6 at 15 nM related to control ULK1.

For assay [15], the target named is Cyclin-dependent kinase 7 (Homo sapiens) (UniProt P50613). Nature of the assay: Inhibition of human recombinant CDK7 at 15 nM related to control ULK1.
Sequence of Cyclin-dependent kinase 7 (Homo sapiens) (P50613 whole entry): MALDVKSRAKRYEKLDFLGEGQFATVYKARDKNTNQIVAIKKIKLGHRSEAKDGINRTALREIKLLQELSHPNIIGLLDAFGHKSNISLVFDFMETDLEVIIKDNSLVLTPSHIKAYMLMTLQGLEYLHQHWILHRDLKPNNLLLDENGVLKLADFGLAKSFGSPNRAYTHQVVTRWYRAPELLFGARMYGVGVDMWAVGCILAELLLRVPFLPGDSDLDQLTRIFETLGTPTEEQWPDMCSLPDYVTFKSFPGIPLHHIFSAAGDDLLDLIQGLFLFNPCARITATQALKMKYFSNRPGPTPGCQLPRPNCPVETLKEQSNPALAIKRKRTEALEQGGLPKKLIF
Assay [16] deals with Receptor-interacting serine/threonine-protein kinase 2 (Homo sapiens) (UniProt O43353). Nature of the assay: Inhibition of human recombinant RIPK2 at 15 nM related to control ULK1.
Sequence of Receptor-interacting serine/threonine-protein kinase 2 (Homo sapiens) (O43353 whole entry): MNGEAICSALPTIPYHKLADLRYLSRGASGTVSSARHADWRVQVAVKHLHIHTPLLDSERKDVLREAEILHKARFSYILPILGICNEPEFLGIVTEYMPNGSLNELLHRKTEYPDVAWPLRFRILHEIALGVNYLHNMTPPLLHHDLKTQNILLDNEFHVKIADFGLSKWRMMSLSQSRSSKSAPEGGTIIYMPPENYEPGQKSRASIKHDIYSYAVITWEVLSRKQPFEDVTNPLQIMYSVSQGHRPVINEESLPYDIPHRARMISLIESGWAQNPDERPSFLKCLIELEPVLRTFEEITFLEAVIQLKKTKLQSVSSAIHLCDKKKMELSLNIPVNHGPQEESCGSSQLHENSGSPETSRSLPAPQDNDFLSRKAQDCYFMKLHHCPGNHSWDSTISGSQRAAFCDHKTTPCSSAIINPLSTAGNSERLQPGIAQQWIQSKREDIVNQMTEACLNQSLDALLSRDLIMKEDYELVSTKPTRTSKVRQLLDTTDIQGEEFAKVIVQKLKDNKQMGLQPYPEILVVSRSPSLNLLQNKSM
The target of assay [17] is Serine/threonine-protein kinase 32B (Homo sapiens) (UniProt Q9NY57). Nature of the assay: Inhibition of human recombinant YANK2 at 15 nM related to control ULK1.
Sequence of Serine/threonine-protein kinase 32B (Homo sapiens) (Q9NY57 whole entry): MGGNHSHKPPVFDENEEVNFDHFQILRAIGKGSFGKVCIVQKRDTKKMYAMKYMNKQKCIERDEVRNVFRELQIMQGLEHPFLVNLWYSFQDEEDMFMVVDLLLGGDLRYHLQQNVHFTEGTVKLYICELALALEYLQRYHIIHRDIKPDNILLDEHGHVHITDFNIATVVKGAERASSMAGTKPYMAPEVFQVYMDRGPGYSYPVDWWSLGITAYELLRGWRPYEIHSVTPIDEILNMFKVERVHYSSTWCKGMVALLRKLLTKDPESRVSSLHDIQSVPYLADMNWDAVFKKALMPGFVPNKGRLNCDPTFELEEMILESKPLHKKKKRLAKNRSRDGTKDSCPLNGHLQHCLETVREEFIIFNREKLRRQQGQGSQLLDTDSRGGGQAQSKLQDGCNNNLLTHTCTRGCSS
Assay [18] has as its target Proto-oncogene tyrosine-protein kinase ROS (Homo sapiens) (UniProt P08922). The experiment in a line: Inhibition of human recombinant ROS at 15 nM in presence of ATP by radiometric assay relative to control.
In assay [19] the target is Homeodomain-interacting protein kinase 1 (Homo sapiens) (UniProt Q86Z02). Nature of the assay: Inhibition of human recombinant HIPK1 at 15 nM related to control ULK1.
For assay [20], the target named is Transient receptor potential cation channel subfamily M member 7 (Homo sapiens) (UniProt Q96QT4). The experiment in a line: Inhibition of human recombinant ChaK1 at 15 nM in presence of ATP by radiometric assay relative to control.
In assay [21] the target is Casein kinase II subunit alpha' (Homo sapiens) (UniProt P19784). The experiment in a line: Inhibition of human recombinant CK2a2 at 15 nM related to control ULK1.
Sequence of Casein kinase II subunit alpha' (Homo sapiens) (P19784 whole entry, looked up): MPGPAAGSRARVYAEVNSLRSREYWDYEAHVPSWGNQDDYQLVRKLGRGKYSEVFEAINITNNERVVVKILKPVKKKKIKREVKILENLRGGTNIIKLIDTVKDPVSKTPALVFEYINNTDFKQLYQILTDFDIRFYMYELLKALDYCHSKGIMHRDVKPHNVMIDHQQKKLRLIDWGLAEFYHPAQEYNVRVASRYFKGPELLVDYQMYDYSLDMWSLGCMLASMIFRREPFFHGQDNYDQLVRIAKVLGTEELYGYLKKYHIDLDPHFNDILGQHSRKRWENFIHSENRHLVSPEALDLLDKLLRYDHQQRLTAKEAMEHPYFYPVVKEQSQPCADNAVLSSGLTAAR

Broadly, the inhibition is the change of the read-out against control, counted positive when it falls.

Sequence of Calcium/calmodulin-dependent protein kinase kinase 1 (Homo sapiens) (Q8N5S9 whole entry, looked up): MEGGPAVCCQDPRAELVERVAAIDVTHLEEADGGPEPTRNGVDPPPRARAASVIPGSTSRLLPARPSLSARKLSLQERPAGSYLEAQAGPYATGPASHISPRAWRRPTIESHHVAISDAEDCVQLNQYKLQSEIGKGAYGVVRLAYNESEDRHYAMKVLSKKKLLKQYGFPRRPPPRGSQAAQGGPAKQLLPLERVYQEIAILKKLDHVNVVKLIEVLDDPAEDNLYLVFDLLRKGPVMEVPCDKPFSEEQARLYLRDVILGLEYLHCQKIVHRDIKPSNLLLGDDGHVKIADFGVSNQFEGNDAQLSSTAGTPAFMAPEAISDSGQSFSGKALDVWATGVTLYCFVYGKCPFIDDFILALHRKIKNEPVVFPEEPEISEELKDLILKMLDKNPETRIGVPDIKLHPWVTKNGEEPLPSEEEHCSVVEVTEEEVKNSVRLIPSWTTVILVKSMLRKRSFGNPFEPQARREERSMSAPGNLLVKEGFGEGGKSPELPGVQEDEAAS

Regarding `O=C(N[C@@H](C1CC1)C(F)(F)F)c1cc(-c2cnn3cc(-c4ccc(F)cc4)cnc23)cs1`, the inhibition in assay [1] and in [5] was 0% each time. Besides, the fold change (FC) in assay [2], in assay [3], in assay [4], in assay [6], in assay [7] and in [8] was 0 in each case.

With `CNC(=O)c1ccccc1Oc1nc(Nc2cc(OC)c(OC)c(OC)c2)ncc1Br`, the fold change (FC) worked out at 0.26 in [9]; 0 in assay [10]; 0.2 in [11]; 0.39 in [12]; 0.11 in assay [13].

For `CC(C)[C@H](NC(=O)c1cc(-c2cnn3cc(-c4ccc(OCCN5CCCCC5)cc4)cnc23)cs1)C(F)(F)F`, the fold change (FC) in assay [14] is 0.06; in assay [15] it was 0.18; in assay [16], 0.11; in [17] it was 0; in assay [19], 0; in assay [21], 0.06. Also, the inhibition in assay [18] was 0%; in [20] it was 12%.

The values are drawn from ChEMBL document CHEMBL5653631, “A Potent and Selective ULK1 Inhibitor Suppresses Autophagy and Sensitizes Cancer Cells to Nutrient Stress” (iScience, 2018).
